Measured values from PMC4332869 (Cancer chemotherapy and pharmacology, 2010).
Read-outs that look alike come from different tables or passages of the source.

Key:
[1] = Plasma pharmacokinetics in A375 tumor-bearing nude mice; format: in vivo, mouse; details: for AUC: AUC0–24 h
In short: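 Tumor-bearing nude mice got oral 5 or 10 mg/kg once, or 10 mg/kg daily for 7 days (tumors ≥600 mm3), as suspension in 1% Tween 80/PBS. Plasma came by cardiac exsanguination under isoflurane at 0.5–24 h (single) or 1–24 h after the last dose, n = 4. Acetonitrile/methanol extraction with analog internal standard. LC/MS/MS MRM, N-desmethyl m/z 445→287. Noncompartmental analysis; AUC by trapezoidal rule.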

[2] = tested on: A375 cell line; assay: Anti-proliferative response in cells grown in culture; format: cell-based, human; details: data not shown
[3] = Tissue and tumor distribution in A375 tumor-bearing nude mice; format: in vivo, mouse; details: for P:TAUC: plasma to tissue AUC ratio
[4] = tested on: tumor ERK phosphorylation (MEK1/2 inhibition); assay: Inhibition of tumor ERK phosphorylation by western blot; format: in vivo, mouse; details: A375 tumor
In short: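 Male athymic BALB/c nude mice carrying s.c. rear-flank A375 xenografts (5 million cells in 4:1 serum-free RPMI:Matrigel), tumors ≥400 mm3, got one oral gavage of 5 or 10 mg/kg in 1% Tween 80/PBS. Four mice were killed per time point (0.5–24 h). Frozen tumor was sonicated in Triton/Tris pH 7.5 lysis buffer, then SDS-PAGE with pERK/ERK immunoblot. % inhibition = 100×(1 − treated pERK/ERK ÷ vehicle pERK/ERK).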

[5] = tested on: A375 human melanoma xenograft tumors; assay: Tumor apoptosis; format: in vivo, mouse; details: A375 xenograft tumor sections, versus vehicle
In short: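 A375 xenograft tumors from oral-dosed and vehicle nude mice were formalin-fixed and paraffin-embedded, then cut into 5 μm sections. Sections were stained by TUNEL (TMR red in situ cell death kit) for apoptosis and by H&E for necrotic area, then imaged by fluorescence microscopy.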

[6] = cited from earlier work; for AUC: AUC0–12 h
[7] = tested on: patients; details: ref [1], cited from earlier work
[8] = metabolite in mouse plasma, AZD6244 5 mg/kg single oral dose
[9] = metabolite in mouse plasma, AZD6244 10 mg/kg once daily 7 days, steady state
[10] = metabolite in mouse plasma, AZD6244 10 mg/kg single oral dose
[11] = mouse plasma, 5 mg/kg single oral dose
[12] = mouse plasma, 10 mg/kg oral once daily 7 days, steady state
[13] = mouse plasma, 10 mg/kg single oral dose
[14] = nude, mouse, plasma, po, 5 mg/kg
[15] = nude, mouse, plasma, po, 10 mg/kg
[16] = human plasma, 100 mg single dose, ref Adjei et al. [1]

Q: What does the source list for `O=C(NOCCO)c1cc2[nH]cnc2c(F)c1Nc1ccc(Br)cc1Cl` [AZD6244-N-desmethyl]?
A: AUC0–24 h [1, 8]: 3,597 ng/(mL h); Cmax [1, 8]: 505 ng/mL; T1/2γ [1, 8]: 3.68 h; Tmax [1, 8]: 1.0 h; AUC0–24 h [1, 9]: 3,709 ng/(mL h); Cmax [1, 9]: 554 ng/mL; T1/2γ [1, 9]: 2.37 h; Tmax [1, 9]: 1.0 h; AUC0–24 h [1, 10]: 4,993 ng/(mL h); Cmax [1, 10]: 865 ng/mL; T1/2γ [1, 10]: 2.79 h; Tmax [1, 10]: 2.0 h; potency of cellular growth inhibition in vitro relative to parent [2]: approximately twice the potency of the parent

Q: With `Cn1cnc2c(F)c(Nc3ccc(Br)cc3Cl)c(C(=O)NOCCO)cc21` [AZD6244] as the compound, how does the T1/2γ [1, 11] read?
A: 2.81 h

Q: And the AUC [1, 11]?
A: 11,910 ng/(mL h)

Q: What about the T1/2γ [1, 12] of the same compound?
A: 2.29 h

Q: What about the AUC [1, 12] of the same compound?
A: 17,525 ng/(mL h)

Q: And the T1/2γ [1, 13]?
A: 2.62 h

Q: And the AUC [1, 13]?
A: 18,976 ng/(mL h)

Q: What about the CL/F [1, 14] of the same compound?
A: 6.67 mL/min/kg

Q: And the Cmax [1, 14]?
A: 2970 ng/mL

Q: And the Tmax [1, 14]?
A: 0.5 h

Q: And the Vd/F [1, 14]?
A: 1.7 L/kg

Q: What about the CL/F [1, 15] of the same compound?
A: 8.33 mL/min/kg

Q: What about the Cmax [1, 15] of the same compound?
A: 3350 ng/mL

Q: And the Tmax [1, 15]?
A: 2 h

Q: What about the Vd/F [1, 15] of the same compound?
A: 2 L/kg

Q: What about the “AUC0–12 h” value ([3]; gut, 5 mg/kg, single dose) of the same compound?
A: 5,008 ng/(g h)

Q: What about the “AUC0–12 h” value ([3]; gut, 10 mg/kg, single dose) of the same compound?
A: 6,845 ng/(g h)

Q: What about the “AUC0–12 h” value ([3]; gut, 10 mg/kg, steady state) of the same compound?
A: 2,278 ng/(g h)

Q: What about the “AUC0–12 h” value ([3]; liver, 5 mg/kg, single dose) of the same compound?
A: 4,356 ng/(g h)

Q: What about the Cmin ([3]; liver, 5 mg/kg, single dose) of the same compound?
A: 299 ng/g

Q: What about the “AUC0–12 h” value ([3]; liver, 10 mg/kg, single dose) of the same compound?
A: 8,028 ng/(g h)

Q: What about the Cmin ([3]; liver, 10 mg/kg, single dose) of the same compound?
A: 110 ng/g

Q: And the “AUC0–12 h” value ([3]; liver, 10 mg/kg, steady state)?
A: 6,781 ng/(g h)

Q: And the Cmin ([3]; liver, 10 mg/kg, steady state)?
A: 100 ng/g

Q: And the “ratio of free drug in plasma to free drug in tissue (fB/fT)” value ([3]; mouse, single oral dose)?
A: 1.8

Q: What about the “AUC0–12 h” value ([3]; muscle, 10 mg/kg, single dose) of the same compound?
A: 667 ng·h/g

Q: What about the Cmin ([3]; muscle, 10 mg/kg, single dose) of the same compound?
A: 896 ng/g

Q: What about the Cmin ([3]; muscle, 10 mg/kg, steady state) of the same compound?
A: 1,649 ng/g

Q: And the Cmax ([3]; nude, mouse, gut, po, 5 mg/kg, single dose)?
A: 1220 ng/g

Q: And the Cmax ([3]; nude, mouse, gut, po, 10 mg/kg, single dose)?
A: 1930 ng/g

Q: What about the Cmax at 1 week ([3]; nude, mouse, gut, po, 10 mg/kg, steady state) of the same compound?
A: 6780 ng/g

Q: And the half-life ([3]; nude, mouse, gut, po, 10 mg/kg, t1/2, gut, single dose)?
A: 1 h

Q: What about the Tmax ([3]; nude, mouse, liver, lung, kidney, gut, muscle, skin, tumor, po, 10 mg/kg) of the same compound?
A: 0.5 to 2 h

Q: And the Cmax ([3]; nude, mouse, lung, po, 5 mg/kg, single dose)?
A: 206 ng/g

Q: What about the Cmax ([3]; nude, mouse, lung, po, 10 mg/kg, single dose) of the same compound?
A: 327 ng/g

Q: What about the half-life ([3]; nude, mouse, lung, po, 10 mg/kg, t1/2, lung, single dose) of the same compound?
A: 1 h

Q: And the Cmax at 1 week ([3]; nude, mouse, muscle, po, 10 mg/kg, steady state)?
A: 2040 ng/g

Q: What about the Cmax ([3]; nude, mouse, skin, po, 5 mg/kg, single dose) of the same compound?
A: 136 ng/g

Q: What about the Cmax ([3]; nude, mouse, skin, po, 10 mg/kg, single dose) of the same compound?
A: 169 ng/g

Q: And the Cmax ([3]; nude, mouse, tumor, po, 5 mg/kg, single dose)?
A: 501 ng/g

Q: And the Cmax ([3]; nude, mouse, tumor, po, 10 mg/kg, single dose)?
A: 861 ng/g

Q: And the Cmax ([3]; nude, mouse, tumor, po, 10 mg/kg, steady state)?
A: 487 ng/g

Q: And the “P:TAUC” value ([3]; gut, 5 mg/kg, single dose)?
A: 2.28

Q: What about the “P:TAUC” value ([3]; gut, 10 mg/kg, single dose) of the same compound?
A: 2.66

Q: And the “P:TAUC” value ([3]; gut, 10 mg/kg, steady state)?
A: 7.41

Q: And the “P:TAUC” value ([3]; liver, 5 mg/kg, single dose)?
A: 2.62

Q: And the “P:TAUC” value ([3]; liver, 10 mg/kg, single dose)?
A: 2.27

Q: And the “P:TAUC” value ([3]; liver, 10 mg/kg, steady state)?
A: 2.49

Q: And the “P:TAUC” value ([3]; lung, 5 mg/kg, single dose)?
A: 10.55

Q: What about the “P:TAUC” value ([3]; lung, 10 mg/kg, single dose) of the same compound?
A: 7.45

Q: And the “P:TAUC” value ([3]; muscle, 5 mg/kg, single dose)?
A: 14.06

Q: What about the “P:TAUC” value ([3]; muscle, 10 mg/kg, single dose) of the same compound?
A: 27.33

Q: And the “P:TAUC” value ([3]; muscle, 10 mg/kg, steady state)?
A: 18.16

Q: What about the “P:TAUC” value ([3]; skin, 5 mg/kg, single dose) of the same compound?
A: 14.25

Q: What about the “P:TAUC” value ([3]; skin, 10 mg/kg, single dose) of the same compound?
A: 16.56

Q: And the “P:TAUC” value ([3]; tumor, 5 mg/kg, single dose)?
A: 3.17

Q: And the “P:TAUC” value ([3]; tumor, 10 mg/kg, single dose)?
A: 3.82

Q: What about the “P:TAUC” value ([3]; tumor, 10 mg/kg, steady state) of the same compound?
A: 4.45

Q: And the “AUC0–12 h” value ([3]; skin, 5 mg/kg, single dose)?
A: 802 ng·h/g

Q: And the “AUC0–12 h” value ([3]; tumor, 5 mg/kg, single dose)?
A: 3,601 ng/(g h)

Q: What about the Cmin ([3]; tumor, 5 mg/kg, single dose) of the same compound?
A: 44 ng/g

Q: And the “AUC0–12 h” value ([3]; tumor, 10 mg/kg, single dose)?
A: 4,776 ng/(g h)

Q: And the Cmin ([3]; tumor, 10 mg/kg, single dose)?
A: 130 ng/g

Q: And the Cmin ([3]; tumor, 10 mg/kg, steady state)?
A: 52 ng/g

Q: What about the “peak inhibition of phosphorylated ERK” value ([4]; 5 mg/kg single dose) of the same compound?
A: 72%

Q: What about the “peak inhibition of phosphorylated ERK” value ([4]; 10 mg/kg single dose) of the same compound?
A: 80%

Q: What about the “apoptotic cells as measured by TUNEL” value [5] of the same compound?
A: slight increase in apoptotic cells as measured by TUNEL, this increase was not statistically significant

Q: And the necrotic area [5]?
A: no difference in necrotic area

Q: What about the “human AUC” value ([6]; clinical exposure compared with mouse 10 mg/kg once daily, ref [1]) of the same compound?
A: 10,012 ng/(mL h)

Q: What about the AUC [6, 16] of the same compound?
A: 3,124 ng/(mL h)

Q: And the Cmax [6, 16]?
A: 807 ng/mL

Q: And the T1/2γ [6, 16]?
A: 4.5 h

Q: What about the AUC ([6]; human plasma, 100 mg steady state, ref Adjei et al. [1]) of the same compound?
A: 5,006 ng/(mL h)

Q: And the “AUC0–12 h” value ([6]; humans given 100 mg AZD6244 free-base suspension BID, ref [1])?
A: 3,124 ng/(mL h)

Q: And the “AUC0–12 h” value ([6]; humans given 200 mg AZD6244 free-base suspension BID, ref [1])?
A: 5,234 ng/(mL h)

Q: And the “patients with stable disease of five or more months” value ([7]; 9 of 54 patients)?
A: 16%

Q: And the tolerability ([7]; most common toxicity skin rash, diarrhea, nausea and fatigue)?
A: well tolerated
